≈ marks a conversion by molar mass, not a printed value.
Tested on: not listed separately
Experiment: Inhibition of beta-hematin formation after 16 hrs
Type: functional
Settings: not given
Summary of the method: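 Plasma came from male Swiss mice (15–20 g) infected with 1 × 10⁵ infected RBCs. Blood was drawn at 50% parasitemia by cardiac puncture into 2.0% citrate and spun at 4 °C. Hemin substrate ([…]) and compound were incubated in 100 mM acetate buffer, pH 5.1, at 37 °C for 16 h with shaking. The pellet was washed in SDS buffers. IC50 was the mean of three experiments in triplicate.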

**Q.** Which IC50 does the source give for `CCN(CC)CCCC(C)Nc1ccnc2cc(Cl)ccc12` (stereo unspecified) [CHLOROQUINE] here?
**A.** 3.65 µg/mL (≈ 11.4 µM)

Tested on: Plasmodium falciparum 3D7
Experiment: Selectivity index, IC50 for african green monkey Vero cells to IC50 for Plasmodium falciparum 3D7
Settings: not given

**Q.** With `CCN(CC)CCNc1nc(Nc2ccccc2)nc(Nc2cccc(Nc3ccnc4cc(Cl)ccc34)c2)n1` as the molecule, how does the “Selectivity Index” value read?
**A.** 135.37

**Q.** For `CCN(CC)CCNc1nc(Nc2ccc(C)cc2)nc(Nc2ccc(Nc3ccnc4cc(Cl)ccc34)cc2)n1`, which “Selectivity Index” value is on record?
**A.** 64.38

**Q.** With `Clc1ccc2c(Nc3ccc(Nc4nc(Nc5ccccc5)nc(NC5CCCCC5)n4)cc3)ccnc2c1` as the molecule, how does the “Selectivity Index” value read?
**A.** 76.97

**Q.** With `Cc1ccc(Nc2nc(Nc3ccc(Nc4ccnc5cc(Cl)ccc45)cc3)nc(N3CCN(C)CC3)n2)cc1` as the molecule, how does the “Selectivity Index” value read?
**A.** 36.39

**Q.** With `Cc1ccccc1Nc1nc(Nc2ccc(Nc3ccnc4cc(Cl)ccc34)cc2)nc(NC2CCCCC2)n1` as the molecule, how does the “Selectivity Index” value read?
**A.** 449.8

**Q.** For `Cc1ccc(Nc2nc(Nc3cccc(Nc4ccnc5cc(Cl)ccc45)c3)nc(N3CCN(C)CC3)n2)cc1`, which “Selectivity Index” value is on record?
**A.** 226.18

**Q.** Which “Selectivity Index” value does the source give for `Clc1ccc2c(Nc3cccc(Nc4nc(NCCCN5CCOCC5)nc(Nc5ccccc5)n4)c3)ccnc2c1` here?
**A.** 90.51

**Q.** For `Cc1ccc(Nc2nc(Nc3ccc(Nc4ccnc5cc(Cl)ccc45)cc3)nc(NC3CCCCC3)n2)cc1`, which “Selectivity Index” value is on record?
**A.** 137.42

**Q.** With `CCN1CCN(c2nc(Nc3ccc(Nc4ccnc5cc(Cl)ccc45)cc3)nc(Nc3ccccc3C)n2)CC1` as the molecule, how does the “Selectivity Index” value read?
**A.** 2.58

**Q.** For `Cc1ccccc1Nc1nc(Nc2ccc(Nc3ccnc4cc(Cl)ccc34)cc2)nc(N2CCN(C)CC2)n1`, which “Selectivity Index” value is on record?
**A.** 16.33

Tested on: Plasmodium falciparum
Experiment: Antimalarial activity against chloroquine-sensitive Plasmodium falciparum 3D7 infected in erythrocytes after 72 hrs by syber green 1 assay
Settings: 3D7, 72 h

**Q.** For `CCN(CC)CCNc1nc(Nc2ccccc2)nc(Nc2cccc(Nc3ccnc4cc(Cl)ccc34)c2)n1`, which IC50 is on record?
**A.** 292 nM

**Q.** Which IC50 does the source give for `CCN(CC)CCNc1nc(Nc2ccc(C)cc2)nc(Nc2ccc(Nc3ccnc4cc(Cl)ccc34)cc2)n1` here?
**A.** 82.8 nM

**Q.** For `Clc1ccc2c(Nc3ccc(Nc4nc(Nc5ccccc5)nc(NC5CCCCC5)n4)cc3)ccnc2c1`, which IC50 is on record?
**A.** 64.8 nM

**Q.** For `Cc1ccc(Nc2nc(Nc3ccc(Nc4ccnc5cc(Cl)ccc45)cc3)nc(N3CCN(C)CC3)n2)cc1`, which IC50 is on record?
**A.** 12.4 nM

**Q.** For `Cc1ccccc1Nc1nc(Nc2ccc(Nc3ccnc4cc(Cl)ccc34)cc2)nc(NC2CCCCC2)n1`, which IC50 is on record?
**A.** 163 nM

**Q.** With `Cc1ccc(Nc2nc(Nc3cccc(Nc4ccnc5cc(Cl)ccc45)c3)nc(N3CCN(C)CC3)n2)cc1` as the molecule, how does the IC50 read?
**A.** 43.2 nM

**Q.** Which IC50 does the source give for `Clc1ccc2c(Nc3cccc(Nc4nc(NCCCN5CCOCC5)nc(Nc5ccccc5)n4)c3)ccnc2c1` here?
**A.** 111 nM

**Q.** For `Cc1ccc(Nc2nc(Nc3ccc(Nc4ccnc5cc(Cl)ccc45)cc3)nc(NC3CCCCC3)n2)cc1`, which IC50 is on record?
**A.** 74 nM

**Q.** With `CCN1CCN(c2nc(Nc3ccc(Nc4ccnc5cc(Cl)ccc45)cc3)nc(Nc3ccccc3C)n2)CC1` as the molecule, how does the IC50 read?
**A.** 102 nM

**Q.** For `Cc1ccccc1Nc1nc(Nc2ccc(Nc3ccnc4cc(Cl)ccc34)cc2)nc(N2CCN(C)CC2)n1`, which IC50 is on record?
**A.** 18.9 nM
